Measured values as given in ChEMBL document CHEMBL3758168, “Hybrid triazoles: Design and synthesis as potential dual inhibitor of growth and efflux inhibition in tuberculosis” (Eur J Med Chem, 2016).
Values after ≈ are worked out from the molar mass of the structure shown.

Tests used:
[1] = system: Mycobacterium tuberculosis; experiment: Antibacterial activity against Mycobacterium tuberculosis H37Rv ATCC 27294T assessed as rifampin MIC at 0.25 ug/ml after 7 days by microdilution checkerboard assay; assay type: functional; conditions: 168 h
Summary of the method: (§1)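 Two-dimensional checkerboard in H37Rv at 10^5 CFU/ml in MB7H9/OADC. Partner drug (amikacin, EtBr, isoniazid, ofloxacin or rifampin) two-fold serially diluted across columns 3-11. Test compound two-fold serially diluted down rows 2-6. Plates incubated 7 days at 37 °C, then MTT added overnight. […] Run in triplicate.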

[2] = system: Mycobacterium tuberculosis; experiment: Antibacterial activity against Mycobacterium tuberculosis H37Rv ATCC 27294T assessed as amikacin MIC at 0.25 ug/ml after 7 days by microdilution checkerboard assay; assay type: functional; conditions: 168 h; summary of the method: as §1
[3] = system: Mycobacterium tuberculosis; experiment: Antibacterial activity against Mycobacterium tuberculosis H37Rv ATCC 27294T assessed as ofloxacin MIC at 8 ug/ml after 7 days by microdilution checkerboard assay; assay type: functional; conditions: 168 h; summary of the method: as §1
[4] = system: Mycobacterium tuberculosis; experiment: Antibacterial activity against Mycobacterium tuberculosis H37Rv ATCC 27294T assessed as ethidium bromide MIC at 0.12 ug/ml after 7 days by microdilution checkerboard assay; assay type: functional; conditions: 168 h; summary of the method: as §1
[5] = system: Mycobacterium tuberculosis; experiment: Antibacterial activity against Mycobacterium tuberculosis H37Rv ATCC 27294T assessed as ofloxacin MIC at 4 ug/ml after 7 days by microdilution checkerboard assay; assay type: functional; conditions: 168 h; summary of the method: as §1
[6] = system: Mycobacterium tuberculosis; experiment: Antibacterial activity against Mycobacterium tuberculosis H37Rv ATCC 27294T assessed as amikacin MIC at 2 ug/ml after 7 days by microdilution checkerboard assay; assay type: functional; conditions: 168 h; summary of the method: as §1
[7] = system: Mycobacterium tuberculosis; experiment: Antibacterial activity against Mycobacterium tuberculosis H37Rv ATCC 27294T assessed as isoniazid MIC at 2 ug/ml after 7 days by microdilution checkerboard assay; assay type: functional; conditions: 168 h; summary of the method: as §1
[8] = system: Mycolicibacterium smegmatis; experiment: Anti-tubercular activity against Mycobacterium smegmatis MC2 155 ATCC 700084 after 3 days by microdilution method; assay type: functional; conditions: MC2 155 ATCC 700084, 72 h
Summary of the method: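 M. smegmatis mc2155 grown in MB7H9 + 10% OADC at 37 °C with shaking to OD600 0.8. Inoculum set to 0.5 McFarland, diluted 1:100, and mixed 1:1 with two-fold serial dilutions in MB7H9. Plates incubated 3 days at 37 °C with growth and sterility controls. MIC taken as the lowest concentration with no visible growth.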

[9] = system: Mycobacterium tuberculosis; experiment: Antibacterial activity against Mycobacterium tuberculosis H37Rv ATCC 27294T assessed as ethidium bromide MIC at 4 ug/ml after 7 days by microdilution checkerboard assay; assay type: functional; conditions: 168 h; summary of the method: as §1
[10] = system: Mycobacterium tuberculosis; experiment: Antibacterial activity against Mycobacterium tuberculosis H37Rv ATCC 27294T assessed as rifampin MIC at 0.5 ug/ml after 7 days by microdilution checkerboard assay; assay type: functional; conditions: 168 h
Summary of the method: (§2)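 M. tuberculosis H37Rv grown in MB7H9 + 10% OADC at 37 °C to OD600 0.8; plates inoculated at 10^5 CFU/ml. Rifampicin two-fold serially diluted across columns, test compound two-fold diluted down rows (two-dimensional checkerboard). Sealed, 37 °C for seven days, then MTT added and incubated overnight. MIC read as no colour change. Triplicate.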

[11] = system: Mycobacterium tuberculosis; experiment: Antibacterial activity against Mycobacterium tuberculosis H37Rv ATCC 27294T assessed as ofloxacin MIC at 0.5 ug/ml after 7 days by microdilution checkerboard assay; assay type: functional; conditions: 168 h; summary of the method: as §1
[12] = system: Mycobacterium tuberculosis; experiment: Antibacterial activity against Mycobacterium tuberculosis H37Rv ATCC 27294T assessed as rifampin MIC at 0.12 ug/ml after 7 days by microdilution checkerboard assay; assay type: functional; conditions: 168 h; summary of the method: as §1
[13] = system: Mycobacterium tuberculosis; experiment: Antibacterial activity against Mycobacterium tuberculosis H37Rv ATCC 27294T assessed as rifampin MIC at 2 ug/ml after 7 days by microdilution checkerboard assay; assay type: functional; conditions: 168 h; summary of the method: as §2
[14] = system: Mycobacterium tuberculosis; experiment: Antibacterial activity against Mycobacterium tuberculosis H37Rv ATCC 27294T assessed as isoniazid MIC at 0.5 ug/ml after 7 days by microdilution checkerboard assay; assay type: functional; conditions: 168 h; summary of the method: as §1
[15] = system: Mycobacterium tuberculosis; experiment: Antibacterial activity against Mycobacterium tuberculosis H37Rv ATCC 27294T assessed as isoniazid MIC at 0.12 ug/ml after 7 days by microdilution checkerboard assay; assay type: functional; conditions: 168 h; summary of the method: as §1
[16] = system: Mycobacterium tuberculosis; experiment: Antibacterial activity against Mycobacterium tuberculosis H37Rv ATCC 27294T assessed as ethidium bromide MIC at 0.5 ug/ml after 7 days by microdilution checkerboard assay; assay type: functional; conditions: 168 h; summary of the method: as §1
[17] = system: Mycobacterium tuberculosis; experiment: Antibacterial activity against Mycobacterium tuberculosis H37Rv ATCC 27294T assessed as isoniazid MIC at 0.25 ug/ml after 7 days by microdilution checkerboard assay; assay type: functional; conditions: 168 h; summary of the method: as §1
[18] = system: Mycobacterium tuberculosis; experiment: Antibacterial activity against Mycobacterium tuberculosis H37Rv ATCC 27294T assessed as isoniazid MIC at 1 ug/ml after 7 days by microdilution checkerboard assay; assay type: functional; conditions: 168 h; summary of the method: as §1
[19] = system: Mycobacterium tuberculosis; experiment: Antibacterial activity against Mycobacterium tuberculosis H37Rv ATCC 27294T assessed as ofloxacin MIC at 0.25 ug/ml after 7 days by microdilution checkerboard assay; assay type: functional; conditions: 168 h; summary of the method: as §1
[20] = system: Mycobacterium tuberculosis; experiment: Antibacterial activity against Mycobacterium tuberculosis H37Rv ATCC 27294T assessed as rifampin MIC at 1 ug/ml after 7 days by microdilution checkerboard assay; assay type: functional; conditions: 168 h; summary of the method: as §2
[21] = system: Mycobacterium tuberculosis; experiment: Antibacterial activity against Mycobacterium tuberculosis H37Rv ATCC 27294T assessed as ofloxacin MIC at 0.12 ug/ml after 7 days by microdilution checkerboard assay; assay type: functional; conditions: 168 h; summary of the method: as §1
[22] = system: Mycobacterium tuberculosis; experiment: Antibacterial activity against Mycobacterium tuberculosis H37Rv ATCC 27294T assessed as amikacin MIC at 1 ug/ml after 7 days by microdilution checkerboard assay; assay type: functional; conditions: 168 h; summary of the method: as §1
[23] = system: Mycobacterium tuberculosis; experiment: Anti-tubercular activity against Mycobacterium tuberculosis H37Rv ATCC 27294T after 7 days by mircodilution method; assay type: functional; conditions: 168 h
Summary of the method: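 H37Rv grown static in MB7H9 + 10% OADC at 37 °C to OD600 0.8, then diluted to about 10^5 cells/ml. Mixed 1:1 with two-fold serial dilutions in MB7H9/OADC and incubated 7 days at 37 °C. MTT added to final 2.5% and plates incubated overnight. MIC is the lowest concentration with no colour change. Run in triplicate.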

[24] = system: Mycobacterium tuberculosis; experiment: Antibacterial activity against Mycobacterium tuberculosis H37Rv ATCC 27294T assessed as amikacin MIC at 8 ug/ml after 7 days by microdilution checkerboard assay; assay type: functional; conditions: 168 h; summary of the method: as §1
[25] = system: Mycobacterium tuberculosis; experiment: Antibacterial activity against Mycobacterium tuberculosis H37Rv ATCC 27294T assessed as amikacin MIC at 4 ug/ml after 7 days by microdilution checkerboard assay; assay type: functional; conditions: 168 h; summary of the method: as §1
[26] = system: Mycobacterium tuberculosis; experiment: Antibacterial activity against Mycobacterium tuberculosis H37Rv ATCC 27294T assessed as ofloxacin MIC at 1 ug/ml after 7 days by microdilution checkerboard assay; assay type: functional; conditions: 168 h; summary of the method: as §1
[27] = system: Mycobacterium tuberculosis; experiment: Antibacterial activity against Mycobacterium tuberculosis H37Rv ATCC 27294T assessed as ofloxacin MIC at 2 ug/ml after 7 days by microdilution checkerboard assay; assay type: functional; conditions: 168 h; summary of the method: as §1
[28] = system: Mycobacterium tuberculosis; experiment: Antibacterial activity against Mycobacterium tuberculosis H37Rv ATCC 27294T assessed as amikacin MIC at 0.12 ug/ml after 7 days by microdilution checkerboard assay; assay type: functional; conditions: 168 h; summary of the method: as §1
[29] = system: Mycobacterium tuberculosis; experiment: Antibacterial activity against Mycobacterium tuberculosis H37Rv ATCC 27294T assessed as rifampin MIC at 8 ug/ml after 7 days by microdilution checkerboard assay; assay type: functional; conditions: 168 h; summary of the method: as §2
[30] = system: Mycobacterium tuberculosis; experiment: Antibacterial activity against Mycobacterium tuberculosis H37Rv ATCC 27294T assessed as isoniazid MIC at 8 ug/ml after 7 days by microdilution checkerboard assay; assay type: functional; conditions: 168 h; summary of the method: as §1
[31] = system: Mycobacterium tuberculosis; experiment: Antibacterial activity against Mycobacterium tuberculosis H37Rv ATCC 27294T assessed as ethidium bromide MIC at 0.25 ug/ml after 7 days by microdilution checkerboard assay; assay type: functional; conditions: 168 h; summary of the method: as §1
[32] = system: Mycobacterium tuberculosis; experiment: Antibacterial activity against Mycobacterium tuberculosis H37Rv ATCC 27294T assessed as ethidium bromide MIC at 8 ug/ml after 7 days by microdilution checkerboard assay; assay type: functional; conditions: 168 h; summary of the method: as §1
[33] = Cytotoxicity against human MDM assessed as cell viability after 3 days by Alamar blue dye-based fluorocytometric analysis relative to control; conditions: 72 h
[34] = system: Mycobacterium tuberculosis; experiment: Antibacterial activity against Mycobacterium tuberculosis H37Rv ATCC 27294T assessed as amikacin MIC at 0.5 ug/ml after 7 days by microdilution checkerboard assay; assay type: functional; conditions: 168 h; summary of the method: as §1
[35] = system: Mycobacterium tuberculosis; experiment: Antibacterial activity against Mycobacterium tuberculosis H37Rv ATCC 27294T assessed as ethidium bromide MIC at 2 ug/ml after 7 days by microdilution checkerboard assay; assay type: functional; conditions: 168 h; summary of the method: as §1
[36] = system: Mycobacterium tuberculosis; experiment: Antibacterial activity against Mycobacterium tuberculosis H37Rv ATCC 27294T assessed as ethidium bromide MIC at 1 ug/ml after 7 days by microdilution checkerboard assay; assay type: functional; conditions: 168 h; summary of the method: as §1
[37] = system: Mycobacterium tuberculosis; experiment: Antibacterial activity against Mycobacterium tuberculosis H37Rv ATCC 27294T assessed as rifampin MIC at 4 ug/ml after 7 days by microdilution checkerboard assay; assay type: functional; conditions: 168 h; summary of the method: as §2
[38] = system: Mycobacterium tuberculosis; experiment: Antibacterial activity against Mycobacterium tuberculosis H37Rv ATCC 27294T assessed as isoniazid MIC at 4 ug/ml after 7 days by microdilution checkerboard; assay type: functional; conditions: 168 h; summary of the method: as §1

CCCSc1nnc(COc2ccccc2C2=NOC(c3ccc(Cl)cc3Cl)C2)n1NC(C)=O (stereo not drawn)
MIC [1]: 0.0312 µg/mL | MIC [2]: 1 µg/mL | MIC [3]: 0.0156 µg/mL | MIC [4]: 12.5 µg/mL | MIC [5]: 0.0156 µg/mL | MIC [6]: 0.25 µg/mL | MIC [7]: 0.0125 µg/mL | MIC [8]: 1 µg/mL (≈ 1.92 µM) | MIC [9]: 0.195 µg/mL | MIC [10]: 0.0312 µg/mL | MIC [11]: 1 µg/mL | MIC [12]: 0.0625 µg/mL | MIC [13]: 0.0156 µg/mL | MIC [14]: 0.1 µg/mL | MIC [15]: 0.1 µg/mL | MIC [16]: 12.5 µg/mL | MIC [17]: 0.1 µg/mL | MIC [18]: 0.05 µg/mL | MIC [19]: 1 µg/mL | MIC [20]: 0.0156 µg/mL | MIC [21]: 1 µg/mL | MIC [22]: 1 µg/mL | MIC [23]: 4 µg/mL (≈ 7.69 µM) | MIC [24]: 0.0312 µg/mL | MIC [25]: 0.25 µg/mL | MIC [26]: 0.25 µg/mL | MIC [27]: 0.0312 µg/mL | MIC [28]: 1 µg/mL | MIC [29]: 0.0156 µg/mL | MIC [30]: 0.00078 µg/mL | MIC [31]: 12.5 µg/mL | MIC [32]: 0.195 µg/mL | IC50 [33]: 128 µg/mL (≈ 245 µM) | MIC [34]: 1 µg/mL | MIC [35]: 0.781 µg/mL | MIC [36]: 6.25 µg/mL | MIC [37]: 0.0156 µg/mL | MIC [38]: 0.00312 µg/mL
